From PubChem BioAssay
Tb hexokinase: T. brucei hexokinase 1 inhibition; inhibition, % at 10 µM; recombinant TbHK1, G6PDH-coupled NADH A340; 220,000 compounds, 0.11% hits;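 active means inhibition of 50% or more in the single-dose primary screen; inactive means inhibition below 50%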
Runt-CBFb FRET: blocks binding of human RUNX1 Runt domain to CBFb | Q01196+Q13951 | Cerulean-Runt/Venus-CBFb FRET ratio 530/480, 1 h | inhibition, % at 20 µM | 220,000 compounds, 0.46% hits | AID 1496;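 active means inhibition over about 50% at 20 µM in the single-dose screen, limit read from the data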;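 further: 0% = DMSO wells and 100% = excess unlabeled CBFb competitor control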
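test system = Cerulean-tagged RUNX1 Runt domain (FRET donor) fusion protein | reagent = Venus-CBFb binding partner, 100 nM | incubation = protein complex preformed 1 h, compound exposure 1 h, room temperature, dark | detection = FRET fluorescence | read-out basis = loss of energy transfer signal | controls = 5 µM unlabeled CBFb as full-inhibition high control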
Hck-Nef inh: inhibitors of human Hck kinase activated by Nef | P08631 | Recombinant Hck-YEEI plus Nef, Z-Lyte FRET kinase assay | inhibition, % at 20 µM | 220,000 compounds, 0.68% hits | AID 463187;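 active means Hck-Nef kinase inhibition above about 50%, limit read from the data; inactive means inhibition below that limit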;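 further: 0% = DMSO with Hck plus Nef and 100% = Hck alone without Nef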
Target sequence (P08631 whole entry, looked up): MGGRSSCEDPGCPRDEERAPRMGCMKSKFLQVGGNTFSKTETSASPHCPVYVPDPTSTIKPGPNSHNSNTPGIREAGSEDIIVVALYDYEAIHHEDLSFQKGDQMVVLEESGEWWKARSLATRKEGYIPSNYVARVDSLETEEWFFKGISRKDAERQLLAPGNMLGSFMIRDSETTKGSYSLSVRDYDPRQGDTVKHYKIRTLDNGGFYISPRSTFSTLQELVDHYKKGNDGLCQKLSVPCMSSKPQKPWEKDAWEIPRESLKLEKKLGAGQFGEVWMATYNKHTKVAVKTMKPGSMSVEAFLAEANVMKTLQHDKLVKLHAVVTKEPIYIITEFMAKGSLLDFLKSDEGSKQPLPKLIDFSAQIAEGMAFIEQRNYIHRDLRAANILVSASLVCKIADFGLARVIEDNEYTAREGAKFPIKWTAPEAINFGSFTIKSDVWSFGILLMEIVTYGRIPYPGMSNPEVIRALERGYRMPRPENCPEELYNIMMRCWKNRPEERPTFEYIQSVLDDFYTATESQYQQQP
p97 inhibitor: inhibitors of human p97 ATPase; recombinant p97 ATPase, Kinase-Glo ATP luminescence, 3 h; inhibition, % at 8 µM; 220,000 compounds, 0.42% hits; in the data active means inhibition above about 15%;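 further: 0% = DMSO vehicle and 100% = wells lacking enzyme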
RanGTP-Imp inh: inhibitors of RanGTP-importin-beta interaction, primary screen, biochemical, FRET, CFP-Ran, YFP-importin-beta, homogeneous | cell-free CFP-Ran/YFP-importin-beta FRET ratio | inhibition, % (concentration not given with the values) | 300,000 compounds, 1.1% hits | AID 2216;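 active means more than half of the replicate wells show a fall in the fluorescence ratio signal beyond about 16%, limit read from the data, passing the limit was not always enough; inconclusive means exactly half of the replicate wells pass the set limit; inactive means fewer than half of replicates pass the limit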;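 further: 0% = DMSO wells and 100% = Ran loaded with GDP instead of GTP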
Runt-SMMHC FRET: Runt domain-CBFb-SMMHC interaction inhibition. inhibition, % at 20 µM. Q01196+Q13951. AID 1434. Cerulean-Runt/Venus-CBFb-SMMHC FRET ratio 530/480, 1 h. 220,000 compounds, 0.74% hits;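 active means mean inhibition across duplicate retests at 20 µM reaching about 50%, limit read from the data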;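 further: 0% = DMSO wells and 100% = wells with excess untagged CBFb-SMMHC; inhibitors lower the FRET ratio by blocking Runt binding to CBFb-SMMHC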
The depositor's hits bear a star; ? = inconclusive; . = no result shown; + = active, no number. A selection: hits, their analogues and other compounds. The true share with any hit is near 2.1%.

SMILES | Tb hexokinase | Runt-CBFb FRET | Hck-Nef inh | p97 inhibitor | RanGTP-Imp inh | Runt-SMMHC FRET
CCOC(=O)CSc1n[nH]c(=S)s1 | -7.0 | 27.1 | -2.5 | 14.5* | 2.8 | 12.5
COc1ccc(CCNC(=O)N[C@@H](Cc2ccccc2)C(=O)O)cc1 | . | . | . | . | -0.1 | .
C#CCOc1ccc(C2C3=C(CCCC3=O)N(CC(=O)O)C3=C2C(=O)CCC3)cc1Br | . | . | . | . | 116.9* | .
COCCCNC(=O)/C(C#N)=C/c1c(N2CCN(c3ccccc3)CC2)nc2c(C)cccn2c1=O | . | . | . | . | 31.5* | .
N=c1c(C(=O)NC2CCCC2)cc2c(=O)n3ccccc3nc2n1C1CCCCC1 | . | . | . | . | 180.7* | .
CN1CCc2c(sc3c2C(=O)NC(c2ccccn2)N3)C1 (stereo unspecified) | -7.6 | 99.0* | 7.3 | 2.0 | 133.3* | 65.3*
O=c1ccc(=O)n(-c2ccccc2)[nH]1 | -2.9 | 15.1 | 8.4 | 4.0 | 2.5 | 9.5
Cc1nc2ccccn2c1C(=O)NCCCN1CCOCC1 | -4.0 | -0.9 | 0.9 | -1.3 | 7.1 | 0.8
CCCc1cc(NCCCN2CCOCC2)n2c(nc3ccccc32)c1C#N | -4.9 | 12.5 | 101.4* | 0.1 | 13.5 | 61.5
Cc1cc(=O)oc(C)c1C(=O)Nc1ccc2ncccc2c1 | -9.5 | -22.2 | 1.1 | 2.3 | -0.6 | 58.7*
CC(=O)N(C1=C(Cl)C(=O)c2ccccc2C1=O)C1CCCCC1 | 10.6 | 33.1 | -39.5 | 7.9 | 4.0 | 69.9*
CCn1c(SCC(=O)c2ccccc2)nc2sc3c(c2c1=O)CCN(C)C3 | -13.8 | 10.1 | 4.7 | 11.9 | 8.5 | 84.9*
CCCn1c(=N)c(S(=O)(=O)c2ccccc2)cc2c(=O)n3ccccc3nc21 | -17.3 | 21.6 | -7.0 | 0.8 | 198.3* | 84.0*
COC(=O)C1=CNC=C(C(=O)OC)C1c1ccccc1Cl | 0.9 | 71.6* | 65.8* | 3.0 | . | 146.0*
Cc1cccc(NC(=O)c2cc(=O)c3ccccc3o2)c1 | . | . | . | . | 1.3 | .
CC(C)c1ccc(S(=O)(=O)/N=C2/C=C(Sc3ncn[nH]3)C(=O)c3ccccc32)cc1 | 4.3 | 3.5 | -2.1 | 22.3* | . | 36.2
CCc1ccc[n+](-c2nc3ccccc3nc2C(=C=[N-])C#N)c1 | -9.3 | -16.9 | 29.8 | 1.1 | 30.6* | 5.4
COC(=O)[C@H]1[C@H]2C[C@H]3c4[nH]c5ccccc5c4CCN3C[C@H]2CC[C@@H]1O | . | . | . | . | 42.9* | .
C/C(N)=C(/C#N)C(=O)CSc1nc2ccccc2c(=O)n1CCCOC(C)C | 33.9 | -3.9 | 0.6 | -2.3 | 2.6 | -0.8
O=C(Nc1ccc2nc(-c3ccco3)c(-c3ccco3)nc2c1)N1CCCCCC1 | 3.0 | -17.7 | 47.1 | 4.4 | 79.8* | -126.2
O=C(Nc1nc(-c2cccnc2)cs1)c1ccccc1[N+](=O)[O-] | -4.2 | 2.0 | 27.0 | 7.1 | 17.9* | -0.6
CCCc1cc(C(=O)Cc2nc3ccccc3s2)c(O)cc1O | -18.6 | . | 9.9 | 12.3 | 111.6* | -21.1
Cn1c(C(=O)O)cc2c(=O)n3ccccc3nc21 | -32.1 | 43.0 | 24.9 | 0.9 | 7.7 | 78.2*
Cc1cccc(C)c1NC(=S)N(CCN(C)C)Cc1cccs1 | 1.0 | 0.2 | 23.1 | 2.2 | -1.3 | 1.6
N=c1c(C(=O)NCCN2CCOCC2)cc2c(=O)n3ccccc3nc2n1CCc1ccccc1 | . | . | . | . | 155.9* | .
SMILES | Tb hexokinase | Runt-CBFb FRET | Hck-Nef inh | p97 inhibitor | RanGTP-Imp inh | Runt-SMMHC FRET
CCC(=O)NCCCNc1nc2c(C)cccc2cc1C#N | 0.3 | 9.1 | 44.3 | 4.4 | 41.2* | 33.5
Brc1ccccc1C1CC(c2ccccc2)=Nc2ccccc2N1 (stereo unspecified) | 0.8 | -2.7 | 2.1 | 1.9 | 3.2 | -12.2
Cc1ccc2nc3c(cc(S(=O)(=O)c4ccccc4)c(=N)n3Cc3ccco3)c(=O)n2c1 | -10.2 | 18.6 | 36.6 | 6.3 | ? | 92.3*
Cc1ccnc(NC(=O)c2ccc(Cl)c(NC(=O)C(C)Oc3ccccc3)c2)c1 (stereo unspecified) | -1.5 | -2.2 | 16.6 | 1.7 | 5.0 | 3.2
O=C(Cn1nnc2ccccc21)Nc1ccc(Cl)cn1 | -3.0 | -0.7 | -22.7 | 2.4 | 2.9 | -2.8
C(=N\Nc1nc(Nc2ccccc2)nc(N2CCCCC2)n1)/c1ccco1 | -10.6 | 0.4 | 15.2 | 6.9 | 4.9 | 1.0
CC(=O)c1ccc(N2CCN(S(=O)(=O)c3c(C)[nH]c(C)c3C(=O)N3CCCC3)CC2)cc1 | . | . | . | . | 0.4 | .
CCC(CO)NCC(O)COCc1ccc2c(c1)OCO2 (stereo unspecified) | -0.4 | -0.2 | -6.6 | 1.5 | -2.5 | 1.7
CC(C)(C)C(=O)Nc1nc2c(s1)CN(Cc1ccccc1)CC2 | -0.8 | 77.2* | 13.6 | 3.5 | 99.4* | 91.7*
CCOCCCNC(=O)N[C@@H](Cc1ccccc1)C(=O)OC | 6.1 | 0.1 | 2.2 | 2.4 | 8.6 | 3.7
Cc1cc2cccc(C)c2nc1SCC(=O)NC1CCCCC1 | . | . | . | . | 3.7 | .
Cc1cc(C)c2c3c(sc2n1)C(c1cccc(F)c1)C(C#N)=C(N)O3 (stereo unspecified) | -0.4 | 90.3* | -16.2 | -0.5 | 91.1* | 61.6*
Cc1c(Cc2ccccc2)c(=O)oc2c(O)c(O)ccc12 | 15.3 | 19.2 | -24.0 | -1.5 | -0.7 | 8.2
CCNC(=O)c1cc2c(=O)n3cccc(C)c3nc2n(Cc2ccc(C)cc2)c1=N | -7.2 | 11.1 | 70.7* | -0.6 | + | 41.0
COc1ccc2cc(-c3cc(C(=O)OCC(=O)NC4CCS(=O)(=O)C4)c4ccccc4n3)ccc2c1 (stereo unspecified) | -2.8 | -8.7 | 15.3 | 0.3 | 23.9* | 79.2*
O=C(NNc1cc(N2CCOCC2)nc(N2CCOCC2)n1)c1ccc(Cl)c(Cl)c1 | 1.2 | 0.8 | 1.4 | 2.9 | 134.2* | 3.0
COc1ccc(OC)c(S(=O)(=O)N2CCC(C(=O)NCc3ccncc3)CC2)c1 | . | . | . | . | 6.3 | .
Cc1cc(C)c2c(=O)n(CC(=O)Nc3ccc(Cl)cc3)sc2n1 | 34.3 | -0.1 | -42.9 | 5.1 | -5.5 | 46.6
Cc1ccc(S(=O)(=O)N2CCCOC2CNC(=O)C(=O)NCc2ccncc2)cc1 (stereo unspecified) | -1.5 | -0.1 | -0.5 | 5.3 | -2.2 | -5.5
Cc1ccccc1S(=O)(=O)c1cc(C#N)c(=O)[nH]c1N | -6.2 | 87.0* | 19.4 | 6.0 | 6.2 | 134.2*
C=CCSC1=N/C(=C\c2cc(OCC)c(OC(C)=O)c([N+](=O)[O-])c2)C(=O)S1 | 18.2 | 12.5 | 83.5* | 7.4 | -1.2 | -2.1
CCOc1ccc(-c2csc(NC(=O)CSCC(=O)O)n2)c2ccccc12 | -10.4 | 27.2 | 16.0 | -0.6 | 0.3 | 97.4*
Cc1cc(C(=O)O)ccc1-c1ccc(/C=C2\NC(=O)N(Cc3ccc(F)cc3)C2=O)o1 | -12.3 | 115.9* | 46.7 | 6.5 | 64.9* | 80.3*
